Test results: ChEMBL document CHEMBL1828606, “Anticancer and radio-sensitizing evaluation of some new thiazolopyrane and thiazolopyranopyrimidine derivatives bearing a sulfonamide moiety” (Eur J Med Chem, 2011)

How the values were obtained:
MCF7 [1] = assay: Anticancer activity against 8 Gy gamma-irradiated human MCF7 cells assessed as viable cells after 48 hrs at 10 uM by SRB assay relative to control; assay type: functional
Method in brief: (§1)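 MCF7 human breast tumor cells seeded at 10⁴ cells/well and left 24 h to attach. Compounds dissolved in DMSO, added in replicate wells per concentration, 48 h at 37 °C under 5% CO₂. Cells fixed and stained 30 min with 0.4% (wt/vol) SRB in 1% acetic acid. Washed four times with 1% acetic acid, dye recovered in Tris-EDTA, read on an ELISA reader.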

MCF7 [2] = assay: Anticancer activity against 8 Gy gamma-irradiated human MCF7 cells assessed as viable cells after 48 hrs at 25 uM by SRB assay relative to control; assay type: functional; method in brief: as §1
MCF7 [3] = assay: Anticancer activity against 8 Gy gamma-irradiated human MCF7 cells assessed as viable cells after 48 hrs at 50 uM by SRB assay relative to control; assay type: functional; method in brief: as §1
MCF7 [4] = assay: Anticancer activity against 8 Gy gamma-irradiated human MCF7 cells assessed as viable cells after 48 hrs at 100 uM by SRB assay relative to control; assay type: functional; method in brief: as §1
MCF7 [5] = assay: Anticancer activity against 8 Gy gamma-irradiated human MCF7 cells assessed as viable cells after 48 hrs by SRB assay; assay type: functional, cell-based; details: MCF7, light or radiation study; method in brief: as §1
MCF7 [6] = assay: Anticancer activity against human MCF7 cells assessed as viable cells after 48 hrs by SRB assay; assay type: functional, cell-based; details: MCF7, 48 h; method in brief: as §1
MCF7 [7] = assay: Anticancer activity against human MCF7 cells assessed as viable cells at 10 uM after 48 hrs by SRB assay relative to control; assay type: functional; method in brief: as §1
MCF7 [8] = assay: Anticancer activity against human MCF7 cells assessed as viable cells at 25 uM after 48 hrs by SRB assay relative to control; assay type: functional; method in brief: as §1
MCF7 [9] = assay: Anticancer activity against human MCF7 cells assessed as viable cells at 50 uM after 48 hrs by SRB assay relative to control; assay type: functional; method in brief: as §1
MCF7 [10] = assay: Anticancer activity against human MCF7 cells assessed as viable cells at 100 uM after 48 hrs by SRB assay relative to control; assay type: functional; method in brief: as §1

Row | SMILES | IC50 (MCF7 [5]) [µM] | IC50 (MCF7 [6]) [µM] | fold change (FC) (MCF7 [1]) | fold change (FC) (MCF7 [2]) | fold change (FC) (MCF7 [3]) | fold change (FC) (MCF7 [4]) | fold change (FC) (MCF7 [7]) | fold change (FC) (MCF7 [8]) | fold change (FC) (MCF7 [9]) | fold change (FC) (MCF7 [10])
1 | CC(=O)N(C(C)=O)C1=C(C#N)C(c2ccc(Cl)cc2)c2sc(Nc3ccc(S(N)(=O)=O)cc3)nc2O1 (stereo not given) |  | 74.3 |  |  |  |  | 0.913 | 0.511 | 0.234 | 0.617
2 | N#CC1=C(/N=C/c2ccccc2)Oc2nc(Nc3ccc(S(N)(=O)=O)cc3)sc2C1c1ccc(Cl)cc1 (stereo not given) |  | 45.2 |  |  |  |  | 0.93 | 0.206 | 0.295 | 0.324
3 | N#CC1=C(NS(=O)(=O)c2ccccc2)Oc2nc(Nc3ccc(S(N)(=O)=O)cc3)sc2C1c1ccc(Cl)cc1 (stereo not given) |  | 47.5 |  |  |  |  | 0.697 | 0.492 | 0.239 | 0.361
4 | Cc1ccc(S(=O)(=O)NC2=C(C#N)C(c3ccc(Cl)cc3)c3sc(Nc4ccc(S(N)(=O)=O)cc4)nc3O2)cc1 (stereo not given) |  | 71.7 |  |  |  |  | 0.92 | 0.52 | 0.2 | 0.6
5 | Nc1nc(=O)[nH]c2c1C(c1ccc(Cl)cc1)c1sc(Nc3ccc(S(N)(=O)=O)cc3)nc1O2 (stereo not given) |  | 84.1 |  |  |  |  | 0.9 | 0.56 | 0.265 | 0.654
6 | Nc1nc(=S)[nH]c2c1C(c1ccc(Cl)cc1)c1sc(Nc3ccc(S(N)(=O)=O)cc3)nc1O2 (stereo not given) |  | 52.8 |  |  |  |  | 0.814 | 0.639 | 0.241 | 0.325
7 | N#CC1=C(NC(N)=O)Oc2nc(Nc3ccc(S(N)(=O)=O)cc3)sc2C1c1ccc(Cl)cc1 (stereo not given) |  | 49.8 |  |  |  |  | 0.701 | 0.717 | 0.309 | 0.228

Stronger by IC50 (MCF7 [6]), values ahead:

Row | IC50 (MCF7 [5]) [µM] | IC50 (MCF7 [6]) [µM] | SMILES | fold change (FC) (MCF7 [1]) | fold change (FC) (MCF7 [2]) | fold change (FC) (MCF7 [3]) | fold change (FC) (MCF7 [4]) | fold change (FC) (MCF7 [7]) | fold change (FC) (MCF7 [8]) | fold change (FC) (MCF7 [9]) | fold change (FC) (MCF7 [10])
8 | 26.2 | 39.4 | N#CC1=C(N)Oc2nc(Nc3ccc(S(N)(=O)=O)cc3)sc2C1c1ccc(Cl)cc1 (stereo not given) | 0.706 | 0.203 | 0.062 | 0.097 | 0.848 | 0.36 | 0.168 | 0.214
9 | 28.4 | 41.6 | NS(=O)(=O)c1ccc(Nc2nc3c(s2)C(c2ccc(Cl)cc2)c2c(nc[nH]c2=O)O3)cc1 (stereo not given) | 0.65 | 0.371 | 0.06 | 0.04 | 0.794 | 0.515 | 0.204 | 0.175
10 |  | 41.9 | CC(=O)NC1=C(C#N)C(c2ccc(Cl)cc2)c2sc(Nc3ccc(S(N)(=O)=O)cc3)nc2O1 (stereo not given) |  |  |  |  | 0.801 | 0.447 | 0.183 | 0.252
11 |  | 41.8 | NC(=O)C1=C(N)Oc2nc(Nc3ccc(S(N)(=O)=O)cc3)sc2C1c1ccc(Cl)cc1 (stereo not given) |  |  |  |  | 0.815 | 0.499 | 0.169 | 0.21
12 | 23.7 | 35.8 | Nc1ncnc2c1C(c1ccc(Cl)cc1)c1sc(Nc3ccc(S(N)(=O)=O)cc3)nc1O2 (stereo not given) | 0.504 | 0.341 | 0.064 | 0.086 | 0.62 | 0.454 | 0.186 | 0.207
13 | 17 | 34.6 | N#CC1=C(/N=C/c2ccc(Cl)cc2)Oc2nc(Nc3ccc(S(N)(=O)=O)cc3)sc2C1c1ccc(Cl)cc1 (stereo not given) | 0.462 | 0.124 | 0.143 | 0.182 | 0.634 | 0.24 | 0.257 | 0.304
14 |  | 43.8 | N#CC1=C(NC(=O)CCl)Oc2nc(Nc3ccc(S(N)(=O)=O)cc3)sc2C1c1ccc(Cl)cc1 (stereo not given) |  |  |  |  | 0.702 | 0.531 | 0.25 | 0.252
